Assay results reported in ChEMBL document CHEMBL4265908, “Structure-activity and structure-property relationships of novel Nrf2 activators with a 1,2,4-oxadiazole core and their therapeutic effects on acetaminophen (APAP)-induced acute liver injury” (Eur J Med Chem, 2018).
≈ marks a conversion by molar mass, not a printed value.

Legend:
L02 [1] = assay: Hepatoprotective activity against APAP-induced cell injury in human LO2 cells cotreated with Nrf2 siRNA assessed as cell viability at 20 uM pretreated for 24 hrs followed by APAP treatment measured after 24 hrs by MTT assay; type: functional; conditions: read-out: Activity
How it was run: (§1)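 LO2 cells plated for 12 h and pretreated for 24 h with 5, 10 or 20 μM compound. One arm was first transfected with 50 nM Nrf2 siRNA before receiving 20 μM compound. Medium then replaced with medium containing 8 mM APAP for 24 h. Viability by MTT at A570. Mean ± SD of three experiments.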

[2] = target: T1, Nuclear factor erythroid 2-related factor 2 (Homo sapiens) (UniProt Q16236); assay: Induction of Nrf2 nuclear translocation in human LO2 cells assessed as Nrf2 binding to antioxidant response element after 12 hrs by DAPI staining based immunofluorescence assay; type: cell-based
T1 sequence (whole entry): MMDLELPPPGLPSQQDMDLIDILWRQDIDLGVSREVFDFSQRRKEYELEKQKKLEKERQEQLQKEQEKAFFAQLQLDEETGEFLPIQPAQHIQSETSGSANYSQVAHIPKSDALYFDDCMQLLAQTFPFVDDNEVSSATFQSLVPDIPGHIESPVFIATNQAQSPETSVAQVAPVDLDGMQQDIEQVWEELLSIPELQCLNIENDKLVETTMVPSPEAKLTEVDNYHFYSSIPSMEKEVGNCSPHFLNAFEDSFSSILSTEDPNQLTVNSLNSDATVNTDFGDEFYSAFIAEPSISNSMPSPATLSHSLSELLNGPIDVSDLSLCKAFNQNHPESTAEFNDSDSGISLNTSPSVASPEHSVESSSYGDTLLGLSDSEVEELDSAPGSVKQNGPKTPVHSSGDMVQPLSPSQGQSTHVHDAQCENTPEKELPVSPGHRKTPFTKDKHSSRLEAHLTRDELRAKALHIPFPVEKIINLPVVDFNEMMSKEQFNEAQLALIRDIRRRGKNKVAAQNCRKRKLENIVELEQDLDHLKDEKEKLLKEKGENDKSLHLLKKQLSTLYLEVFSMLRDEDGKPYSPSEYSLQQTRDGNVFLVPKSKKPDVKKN
How it was run: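 LO2 cells grown on coverslips for 24 h, then treated 12 h with compound (5 or 20 μM); 80 μM tBHQ served as reference. Cells fixed, probed with anti-Nrf2 and a DyLight 488 anti-rabbit secondary, nuclei stained with DAPI. Imaged by confocal microscopy.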

[3] = target: T1, Nuclear factor erythroid 2-related factor 2 (Homo sapiens); assay: Activation of Nrf2 in human HepG2-ARE-C8 cells assessed as induction of ARE-mediated luciferase activity at 40 uM after 24 hrs by luciferase reporter gene assay relative to control; type: cell-based
How it was run: (§2)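 HepG2-ARE-C8 cells stably carrying ARE-luciferase, grown in DMEM with 10% FBS at 37 °C and 5% CO2. Seeded at 5 × 10^4 cells/well, left overnight, then given compound diluted from a 10 mM DMSO stock for 24 h. Cells lysed and luciferase read as RLU. Inductivity = (RLUtest − RLUblank)/(RLUcontrol − RLUblank), with DMSO as control. Mean ± SEM of three experiments.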

[4] = target: T1, Nuclear factor erythroid 2-related factor 2 (Homo sapiens); assay: Activation of Nrf2 in human HepG2-ARE-C8 cells assessed as induction of ARE-mediated luciferase activity at 80 uM after 24 hrs by luciferase reporter gene assay relative to control; type: cell-based; how it was run: as §2
[5] = target: T1, Nuclear factor erythroid 2-related factor 2 (Homo sapiens); assay: Activation of Nrf2 in human LO2 cells assessed as increase in GCLM mRNA expression level by qRT-PCR analysis; type: cell-based
How it was run: (§3)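 LO2 cells in DMEM with 10% FBS were exposed to 0, 2.5, 5, 10, 20 or 40 μM compound for 12 h. Transcripts measured by qRT-PCR: 40 cycles of 95 °C for 5 s and 60 °C for 30 s. Normalized to GAPDH and expressed as fold over the untreated control. Mean ± SD, n = 3.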

L02 [6] = assay: Cytotoxicity against human LO2 cells up to 160 uM after 24 hrs by MTT assay; type: cell-based; conditions: l02, 24 h
How it was run: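 LO2 cells plated for 12 h, then treated for 24 h with 0, 0.2, 2, 20, 40, 80 or 160 μM compound diluted in medium from a DMSO stock. MTT (5 mg/mL stock) added for 4 h, formazan dissolved in DMSO, A570 read. Viability computed from OD relative to DMSO control and blank. Mean ± SD of three experiments.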

Mus musculus [7] = assay: Hepatoprotective activity against APAP-induced liver injury in C57BL/6 mouse assessed as reduction in serum ALT levels administered ip for 7 consecutive days followed by APAP challenge 1 hr post last compound dose and measured after 24 hrs; type: functional, organism-based
How it was run: (§4)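 Female C57BL/6 mice (20–25 g, n = 10/group) received 10, 50 or 100 mg/kg/day ip in saline for 7 days. One hour after the last dose they received APAP 300 mg/kg in saline. Killed 24 h later. Serum ALT/AST by kit. Liver homogenates (pH 7.0 phosphate) used for GSH (A420, μmol/g protein), GST (A412, U/mg protein) and SOD. Liver also analyzed by western blot (β-actin normalized), qRT-PCR (GAPDH normalized) and H&E.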

[8] = Intrinsic aqueous solubility of the compound by potentiometric titration method; type: physicochemical
How it was run: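 Intrinsic aqueous solubility and logD at pH 7.4 determined by Avdeef-Bucher potentiometric titration on a pION Gemini Profiler.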

[9] = target: T1, Nuclear factor erythroid 2-related factor 2 (Homo sapiens); assay: Activation of Nrf2 in human LO2 cells assessed as increase in GCLC mRNA expression level by qRT-PCR analysis; type: cell-based; how it was run: as §3
Mus musculus [10] = assay: Hepatoprotective activity against APAP-induced liver injury in C57BL/6 mouse assessed as reduction in serum AST levels administered ip for 7 consecutive days followed by APAP challenge 1 hr post last compound dose and measured after 24 hrs; type: functional, organism-based; how it was run: as §4
Mus musculus [11] = assay: Hepatoprotective activity against APAP-induced liver injury in C57BL/6 mouse assessed as decrease in APAP-induced cell necrosis administered ip for 7 consecutive days followed by APAP challenge 1 hr post last compound dose and measured after 24 hrs by hematoxylin/eosin staining based assay; type: functional, organism-based; how it was run: as §4
[12] = target: T1, Nuclear factor erythroid 2-related factor 2 (Homo sapiens); assay: Activation of Nrf2 in human LO2 cells assessed as increase in Nrf2 mRNA expression level by qRT-PCR analysis; type: cell-based; how it was run: as §3
[13] = target: T1, Nuclear factor erythroid 2-related factor 2 (Homo sapiens); assay: Activation of Nrf2 in human HepG2-ARE-C8 cells assessed as induction of ARE-mediated luciferase activity at 0.1 uM after 24 hrs by luciferase reporter gene assay relative to control; type: cell-based; how it was run: as §2
Mus musculus [14] = assay: Hepatoprotective activity against APAP-induced liver injury in C57BL/6 mouse assessed as increase in SOD levels administered ip for 7 consecutive days followed by APAP challenge 1 hr post last compound dose and measured after 24 hrs by NBT assay; type: functional, organism-based; how it was run: as §4
L02 [15] = assay: Hepatoprotective activity against APAP-induced cell injury in human LO2 cells assessed as increase in cell viability pretreated for 24 hrs followed by APAP treatment measured after 24 hrs by MTT assay; type: functional, cell-based; how it was run: as §1

In the case of `Cc1ccc(-c2noc(-c3ccc(F)c(F)c3)n2)cn1`, the viability at 20 µM (L02 [1]) is reported as 50%, the Activity [2] is reported as “Dose-dependent effect” and the Activity [3] is reported as 48.7. For the same compound, the Activity [4] was 59.5, the Activity [5] was “Dose-dependent effect” and the Activity (L02 [6]) was “<= 7%”. For the same compound, the Activity (Mus musculus [7]) was “Dose-dependent effect”, the solubility [8] was 250 µM (≈ 68.3 µg/mL) and the Activity [9] was “Dose-dependent effect”. For the same compound, the Activity (Mus musculus [10]) was “Dose-dependent effect”, the Activity (Mus musculus [11]) was “Dose-dependent effect” and the Activity [12] was “Dose-dependent effect”. For the same compound, the Activity [13] was 3.46, the Activity (Mus musculus [14]) was “Dose-dependent effect” and the Activity (L02 [15]) was “Dose-dependent effect”.
